# Measured values taken from ChEMBL document CHEMBL1140318, “Potent androgen antagonists based on carborane as a hydrophobic core structure” (J Med Chem, 2005).
# Molecular target: Androgen receptor (Homo sapiens) (UniProt P10275)
# Assay: Percent displacement of [3H]DHT binding to human androgen receptor expressed in Escherichia coli strain HB-101 at 10 uM
# How it was run: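 GST-hAR ligand-binding domain expressed in E. coli HB-101 (1 mM IPTG, 27 °C, 4.5 h); crude sonicate diluted to 0.3-0.5 mg/mL protein (20 mM Tris-HCl pH 8.0, 0.3 M KCl, 1 mM EDTA). Incubated 15 h at 4 °C in dark with 4 nM [3H]DHT and 1 μM triamcinolone acetonide (final). Nonspecific binding measured with 200-fold unlabeled DHT. Dextran/γ-globulin-charcoal separation, supernatant scintillation-counted.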
# UniProt P10275, sequence (P10275 whole entry): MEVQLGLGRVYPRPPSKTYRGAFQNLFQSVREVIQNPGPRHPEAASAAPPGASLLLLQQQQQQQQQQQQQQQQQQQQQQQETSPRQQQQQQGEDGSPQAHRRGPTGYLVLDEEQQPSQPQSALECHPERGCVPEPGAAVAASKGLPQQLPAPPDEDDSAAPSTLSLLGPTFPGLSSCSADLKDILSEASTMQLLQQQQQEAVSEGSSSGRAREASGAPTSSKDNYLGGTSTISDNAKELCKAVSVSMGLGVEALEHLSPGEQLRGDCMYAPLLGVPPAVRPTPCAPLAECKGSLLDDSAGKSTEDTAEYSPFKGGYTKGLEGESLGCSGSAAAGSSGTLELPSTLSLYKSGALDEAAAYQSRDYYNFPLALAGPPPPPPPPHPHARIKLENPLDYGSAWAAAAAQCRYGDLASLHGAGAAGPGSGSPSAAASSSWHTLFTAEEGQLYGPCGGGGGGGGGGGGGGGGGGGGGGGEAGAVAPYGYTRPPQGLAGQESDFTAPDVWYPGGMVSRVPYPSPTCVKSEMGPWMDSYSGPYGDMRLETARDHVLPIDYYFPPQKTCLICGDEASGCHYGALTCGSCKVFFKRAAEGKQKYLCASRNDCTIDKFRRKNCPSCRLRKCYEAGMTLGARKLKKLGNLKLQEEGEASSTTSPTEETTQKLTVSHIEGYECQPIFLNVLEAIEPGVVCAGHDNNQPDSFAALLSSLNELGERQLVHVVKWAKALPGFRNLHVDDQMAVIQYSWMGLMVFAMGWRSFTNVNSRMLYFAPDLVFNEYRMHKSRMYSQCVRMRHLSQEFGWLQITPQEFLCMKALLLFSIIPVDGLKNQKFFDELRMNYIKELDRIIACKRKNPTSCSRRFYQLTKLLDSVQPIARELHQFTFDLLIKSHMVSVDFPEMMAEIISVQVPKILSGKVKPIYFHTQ
row,Binding affinity,Substance
1,39%,"1-(3-Hydroxypropyl)-12-(3-nitrophenyl)-1,12-dicarbacloso-dodecaborane"
2,20%,"1-(4-Hydroxybutyl)-12-(3-nitrophenyl)-1,12-dicarbacloso-dodecaborane"
3,29%,"1-(4-Nitrophenyl)-1,12-dicarba-closo-dodecaborane"
4,50%,"1-Hydroxy-12-(4-cyanophenyl)-1,12-dicarba-closo-dodecaborane"
5,53%,"1-Hydroxy-12-(4-nitrophenyl)-1,12-dicarba-closo-dodecaborane"
6,54%,"1-Hydroxymethyl-7-(3-nitrophenyl)-1,7-dicarba-closododecaborane"
7,95%,"1-Hydroxymethyl-12-(3-cyanophenyl)-1,12-dicarbacloso-dodecaborane"
8,97%,"1-Hydroxymethyl-12-(3-nitrophenyl)-1,12-dicarba-closododecaborane"
9,18%,"1-Methoxycarbonyl-12-(3-nitrophenyl)-1,12-dicarbacloso-dodecaborane"

# Further lines, the substance ahead of its results:
row,Substance,Binding affinity
1,"1-(2-Hydroxyethyl)-12-(3-nitrophenyl)-1,12-dicarbacloso-dodecaborane",63%
2,"1-(3-Nitrophenyl)-1,12-dicarba-closo-dodecaborane",36%
3,"1-(3-Nitrophenyl)-1,12-dicarba-closo-dodecaborane-1-carboxylic Acid",35%
4,"1-Hydroxy-12-(3-cyanophenyl)-1,12-dicarba-closo-dodecaborane",66%
5,"1-Hydroxy-12-(3-nitrophenyl)-1,12-dicarba-closo-dodecaborane",75%
6,"1-Hydroxymethyl-7-(4-nitrophenyl)-1,7-dicarba-closododecaborane",60%
7,"1-Hydroxymethyl-12-(4-cyanophenyl)-1,12-dicarbacloso-dodecaborane",54%
8,"1-Hydroxymethyl-12-(4-nitrophenyl)-1,12-dicarba-closodod caborane",55%
